Data reported in ChEMBL document CHEMBL4049392, “New azole derivatives showing antimicrobial effects and their mechanism of antifungal activity by molecular modeling studies” (Eur J Med Chem, 2017).

Experiments:
Pichia kudriavzevii = assay: Anti-fungal activity against Candida krusei ATCC 6258 after 48 hrs by broth microdilution method; type: functional; conditions: ATCC 6258, 48 h
Procedure, shortened: (§1)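 CLSI broth microdilution in RPMI 1640 (with glutamine, without bicarbonate) buffered to pH 7.0 with MOPS. Inoculum was prepared from 24 h Sabouraud dextrose agar subcultures, final 0.5 to 2.5 10^3 cfu/mL. Twofold dilutions were made from DMSO stocks. Incubated 35 °C for 48 h. MIC was the lowest concentration with no visible growth; for the fluconazole reference, MIC was taken at about 80% growth inhibition versus control.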

[1] = Cytotoxicity against human U937 cells assessed as cell viability at 10 to 100 ug/ml after 48 hrs by MTT assay relative to control; type: cell-based, U-937; conditions: read-out: Activity
Procedure, shortened: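 U937 human monocytic cells, 4 10^3 per well in RPMI-1640 with 10% FBS, L-glutamine, penicillin and streptomycin, at 37 °C and 5% CO2. Compounds in DMSO were added at five final concentrations for 48 h, in triplicate. MTT was added for 4 h, formazan was dissolved overnight in SDS/23% DMF, and OD was read at 570 nm. Results are % reduction in viable cells versus control.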

Staphylococcus aureus = assay: Antibacterial activity against Staphylococcus aureus ATCC 29213 after 18 to 24 hrs by broth microdilution method; type: functional
Procedure, shortened: (§2)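 CLSI broth microdilution in Mueller Hinton broth, with inoculum from 24 h Mueller Hinton agar subcultures, final about 5 10^5 cfu/mL. Compounds were dissolved in DMSO and tested as twofold dilutions in wells. Plates were incubated at 35 °C for 18–24 h. MIC was read as the lowest concentration completely inhibiting visible growth. Ciprofloxacin was the reference.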

Enterococcus faecalis = assay: Antibacterial activity against Enterococcus faecalis ATCC 29212 after 18 to 24 hrs by broth microdilution method; type: functional; procedure, shortened: as §2
Candida albicans [2] = assay: Antibiofilm activity against Candida albicans SC5314 after 24 hrs by turbidity assay; type: functional
Procedure, shortened: (§3)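 Biofilms were grown on Calgary device pegs from a 10^6 cfu/mL inoculum for 24 h at 37 °C. Pegs were rinsed in saline, then challenged with twofold dilutions for 24 h at 35 °C. Biofilm was recovered by 5 min sonication into RPMI 1640 with 2% glucose and incubated overnight. OD was read at 550 nm plus visual turbidity. MBEC was the lowest concentration preventing regrowth. MBIC was the minimum concentration preventing initial biofilm formation, judged by visual turbidity.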

Candida parapsilosis = assay: Anti-fungal activity against Candida parapsilosis ATCC 90018 after 48 hrs by broth microdilution method; type: functional; conditions: Lodderomyces parapsilosis, ATCC 90018, 48 h; procedure, shortened: as §1
Pseudomonas aeruginosa = assay: Antibacterial activity against Pseudomonas aeruginosa ATCC 27853 after 18 to 24 hrs by broth microdilution method; type: functional; procedure, shortened: as §2
Nakaseomyces glabratus = assay: Anti-fungal activity against drug-resistant Candida glabrata after 48 hrs by broth microdilution method; type: functional
Procedure, shortened: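 Clinical resistant C. glabrata isolate, stored frozen in glycerol and subcultured twice on Sabouraud dextrose agar. CLSI broth microdilution in RPMI 1640 (glutamine, no bicarbonate) buffered to pH 7.0 with MOPS. Inoculum from 24 h subcultures, final 0.5 to 2.5 x10^3 cfu/mL. DMSO-dissolved compounds in twofold dilutions, 35 C for 48 h. MIC is the lowest concentration giving complete visual growth inhibition; fluconazole reference read at about 80% inhibition.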

Candida albicans [3] = assay: Anti-fungal activity against Candida albicans ATCC 90028 after 48 hrs by broth microdilution method; type: functional; conditions: ATCC 90028, 48 h; procedure, shortened: as §1
Escherichia coli = assay: Antibacterial activity against Escherichia coli ATCC 25922 after 18 to 24 hrs by broth microdilution method; type: functional; procedure, shortened: as §2
Candida albicans [4] = assay: Antibiofilm activity against Candida albicans SC5314 after 24 hrs by spectrophotometric method; type: functional; procedure, shortened: as §3

SMILES | MIC (Pichia kudriavzevii) [µg/mL] | viability at 48 h [1] [%] | MIC (Staphylococcus aureus) [µg/mL] | MIC (Enterococcus faecalis) [µg/mL] | MBIC (Candida albicans [2]) [µg/mL] | MIC (Candida parapsilosis) [µg/mL] | MIC (Pseudomonas aeruginosa) [µg/mL] | MIC (Nakaseomyces glabratus) [µg/mL] | MIC (Candida albicans [3]) [µg/mL] | MIC (Escherichia coli) [µg/mL] | MBEC (Candida albicans [4]) [µg/mL]
Cl.O=C(OC(Cn1ccnc1)c1ccc(Cl)cc1)c1ccc(-c2ccccc2)cc1 (stereo not drawn) | 4 | 70 to 80 | 512 | 256 | 4 | 0.25 | 256 | 4 | 0.25 | 512 | 512
Cl.O=C(OC(Cn1ccnc1)c1ccccc1)c1ccc(-c2ccccc2)cc1 (stereo not drawn) | 8 | 70 to 80 | 512 | 128 | 8 | 0.125 | 256 | 2 | 0.125 | 512 | 1024
CCCCC(=O)OC(Cn1ccnc1)c1ccc(Cl)cc1.Cl (stereo not drawn) | 8 | 70 to 80 | 32 | 128 | 8 | 0.5 | 256 | 0.25 | 0.5 | 512 | 1024
